Only some compounds are listed: those with a hit (about 1.8% of all), similar ones and a draw of the others.
Autophagy HCS = alters autophagy in cells; MEF GFP-LC3 puncta imaging; test concentration mostly 10 µM; calls only at 10 µM (by protocol); 0.98% of 190,000 active; AID 463193;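 active = percentage of spot-positive cells more than 3 SD above its plate mean, without a fluorescence outlier flag or 80% toxicity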
TNF death inh = blocks TNF-alpha induced death of Jurkat FADD-/- cells; 0.068% of 220,000 active; AID 463075; Jurkat FADD-/- TNF necroptosis rescue, ATP luminescence, 24 h; 0 = TNF only, 100 = no-TNF cells; activation (protection from cell death), % at 10 µM;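 active = activation, meaning protection from cell death, of at least 50% relative to plate controls; inactive = activation below 50%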;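 also: necroptosis triggered by 40 ng/mL TNF-alpha added together with compound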
Dynein cargo inh = dynein cargo transport inhibition. 3617.4 mouse cells, GR-EGFP nuclear translocation imaging; test concentration mostly 20 µM; stimulated with dexamethasone, 1 µM; active compounds read low. 0.47% of 220,000 active. AID 1381. z-score, hits read low;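 active = plate z-score of nuclear minus cytoplasmic receptor signal below a set negative limit, without overly bright fluorescence or cell loss, cut at about -3.5 in these data, passing the limit was not always enough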;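 also: z-score of nuclear minus cytoplasmic ring GR-EGFP intensity difference per well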
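medium = tetracycline-free induction medium containing charcoal-stripped FBS | also added = 1.0 µM final dexamethasone stimulus | schedule = 48 h induction, 1 h compound, 30 min dex at 37 °C | technique = fixed, Hoechst-stained cells imaged at 10x for EGFP | measure = GR-EGFP nuclear translocation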
Mdm2 ligase inh = inhibitors of human Mdm2 E3 ubiquitin ligase. Q00987. cell-based MDM2 ubiquitination luciferase reporter, 2 h; 0 = plate control, 100 = twice control, blank-subtracted. signal enhancement, % at 5 µM. 0.11% of 210,000 active;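 active = signal enhancement of 30% or more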;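 also: luminescence tracks abundance of the self-degrading MDM2-luciferase fusion protein; higher signal means inhibition of MDM2 E3 ligase activity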
Target sequence (Q00987 whole entry, looked up, the tested form may be a part): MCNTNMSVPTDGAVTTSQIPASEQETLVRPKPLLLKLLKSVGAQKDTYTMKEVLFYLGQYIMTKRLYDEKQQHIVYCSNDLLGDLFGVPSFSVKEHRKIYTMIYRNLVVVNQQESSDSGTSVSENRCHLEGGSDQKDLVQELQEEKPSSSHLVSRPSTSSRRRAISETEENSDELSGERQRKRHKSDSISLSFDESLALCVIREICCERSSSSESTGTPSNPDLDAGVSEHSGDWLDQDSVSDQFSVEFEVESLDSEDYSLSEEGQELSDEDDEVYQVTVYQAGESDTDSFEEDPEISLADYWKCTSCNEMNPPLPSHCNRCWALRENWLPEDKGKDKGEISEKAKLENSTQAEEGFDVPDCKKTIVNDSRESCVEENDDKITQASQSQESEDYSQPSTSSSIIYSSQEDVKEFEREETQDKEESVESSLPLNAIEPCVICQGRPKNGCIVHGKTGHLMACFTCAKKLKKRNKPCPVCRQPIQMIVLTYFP
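Buffer or medium: Cells held in DMEM | Assay system: Stable mammalian line carrying autodegrading MDM2–luciferase fusion reporter | Quantity: 2000 cells/well | Times: 4 h settle plus 2 h compound, 37 °C | Doses: One concentration, 5 µM, with 0.2% DMSO | Technique: Luminescence with SteadyLite reagent, 15 min at room temperature | Benchmarks: Plate controls and plate blanks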
L929 necroptosis = blocks zVAD induced death of L929 cells; L929 zVAD necroptosis rescue, ATP luminescence, 24 h; with zVAD 60 µM; viability rescue, % at 10 µM; 0.38% of 220,000 active;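 active = activation, scaled between plate controls, above about 75%, limit read from the data; inactive = activation under that limit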
zVAD death conf = confirmed blocker of zVAD induced death in L929 cells; shares compounds with L929 necroptosis; L929 zVAD-induced necroptosis rescue, ATP luminescence, 24 h; activation (protection from necroptosis), % at 10 µM; 16% of 760 active; AID 463117;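 active = mean protection from necroptosis of at least 50% over duplicate tests; inactive = mean protection below 50%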
Each line names hits and unclear results; the compound was inactive in the other large screens (follow-up assays come after a bar, where shown).

O=C(COc1ccc(S(=O)(=O)NC2CCCCC2)cc1)NC1CCCCC1	none
O=C(Nc1nsc(-c2ccccc2)n1)c1cccs1	L929 necroptosis 75 | zVAD death conf inactive
CSc1nn2c(C(F)(F)F)cc(C(F)(F)F)nc2c1C(=O)O	none (no result: Autophagy HCS)
Cc1onc(-c2ccccc2)c1C(=O)/C=C/N(C)C	none (no result: Autophagy HCS)
COc1cc(C(=O)Nc2cccc3ncccc23)cc(OC)c1OC	none
CC(C)c1ccc(NC(=O)c2sccc2-n2cccc2)cc1	L929 necroptosis 84 | zVAD death conf inactive
CN1CCN(CC(O)COc2ccc(Cl)cc2)CC1 (stereo unspecified)	none
CCOC(=O)c1oc2ccc(Br)cc2c1NC(=O)CN1CCN(C)CC1	none
C(=N\Nc1nc2ccccc2[nH]1)/c1c[nH]c2ccccc12	L929 necroptosis 80 | zVAD death conf inactive
CCn1c(SCC(=O)N/N=C/c2ccc(OC)c(OC)c2)nc2ccccc21	none
Cc1ccc(/C=N/NC(=O)c2n[nH]c3c2CCCC3)cc1	none (no result: Autophagy HCS)
CCN1C(=O)/C(=C/c2ccc(C)s2)NC1=S	L929 necroptosis 98 | zVAD death conf 94
COc1coc(C(O)CN)cc1=O (stereo unspecified)	none (no result: L929 necroptosis)
Nc1c2c(=O)oc(-c3ccccc3)cc2nn1-c1ccccc1	L929 necroptosis 90 | zVAD death conf inactive
C/C(CC(=O)NC(C)C)=N\NC(=O)C(c1ccccc1)c1ccccc1	L929 necroptosis 82 | zVAD death conf inactive
Cc1nn(-c2ccc(Cl)cc2)c(NC(=O)C(C)C)c(-c2ccccc2)c1=O	none (no result: Autophagy HCS)
Cc1cnc(NC(=O)c2cc3c(s2)CCCC3)s1	L929 necroptosis 79 | zVAD death conf 79
Cc1ccc(NS(=O)(=O)c2ccc(-c3csc(C)n3)s2)c(C)c1	none (no result: Autophagy HCS)
CC1CCN(C(=O)C2CCC(C)(C(=O)O)C2(C)C)CC1 (stereo unspecified)	none
CCN(C(=O)c1c(C)cc(=O)oc1C)c1ccc2c(c1)OCO2	none
CCOc1ccc(C(=O)Nc2cc(S(=O)(=O)Nc3ccccc3Cl)ccc2N2CCOCC2)cc1	none
CC(O)c1nc2ccccc2n1CC(=O)N1CCN(c2ccccc2)CC1 (stereo unspecified)	none
O=C(COc1ccccc1)n1nc(-c2ccc(Cl)cc2)nc1NCc1ccco1	L929 necroptosis 83 | zVAD death conf inactive
COc1cc(C#N)c(NC(=O)CN2CCN(CCO)CC2)cc1OC	none
CCC(C)c1ccc(OCC(=O)Nc2ccc3[nH]c(=O)[nH]c3c2)cc1 (stereo unspecified)	L929 necroptosis 78 | zVAD death conf inactive
C(=N\Nc1nc2ccccc2[nH]1)/c1ccccc1	L929 necroptosis 84 | zVAD death conf inactive
O=C(Nc1cccc(Cl)c1)N1N=CCC1c1ccccc1 (stereo unspecified)	TNF death inh 92, L929 necroptosis 89 (no result: Autophagy HCS) | zVAD death conf 85
CC(=O)Nc1ccc(C(=O)CSc2ncn(-c3ccccc3)n2)cc1	L929 necroptosis 80 | zVAD death conf inactive
COc1cc(/C=N/Nc2ncnc3sc4c(c23)CCC4)ccc1O	L929 necroptosis 82 (no result: Mdm2 ligase inh) | zVAD death conf inactive
COc1ccc(C(=O)N2N=C3CC(C)(C)OCC3C2c2ccccc2)cc1 (stereo unspecified)	none (no result: L929 necroptosis)
CN(C)C=Nc1nonc1-c1ccccc1	none (no result: Autophagy HCS)
COc1ccc2c(c1)c(CC(=O)OCC(N)=O)c(C)n2C(=O)c1ccc(Cl)cc1	none (no result: Autophagy HCS, Mdm2 ligase inh)
COc1cccc(N(C(=O)c2ccco2)C(C(=O)NC2CCCC2)c2cccnc2)c1 (stereo unspecified)	none
Cc1cc(C(=O)N/N=C/c2ccc(-c3cccc(Cl)c3)o2)n[nH]1	L929 necroptosis 75 (no result: Autophagy HCS) | zVAD death conf inactive
Fc1ccc(NC(=S)N2N=CCC2c2ccccc2)cc1 (stereo unspecified)	TNF death inh 94, L929 necroptosis 82 | zVAD death conf inactive
O=C(Nc1ccc(N2CCOCC2)cc1)c1cc2c(s1)CCCCC2	L929 necroptosis 75 | zVAD death conf inactive
Cc1ccc(S(=O)(=O)N2CCC(NC(=O)c3ccccc3)CC2)cc1	none
Cn1nc(C(C)(C)C)cc1NC(=O)Nc1ccc(Cl)cc1	L929 necroptosis 82 (no result: Autophagy HCS) | zVAD death conf 55
COc1ccccc1-c1nc2ccccc2c(=O)n1NC(=O)c1cccs1	none (no result: L929 necroptosis)
Cc1ccc(-c2nnn(CC(=O)N(c3ccccc3)C(C(=O)NCC3CCCO3)c3cccs3)n2)o1 (stereo unspecified)	none
Cc1cnc(NC(=O)c2ccco2)s1	L929 necroptosis 83 | zVAD death conf inactive
Cn1cc(C(=O)N/N=C/c2cccs2)c2ccccc21	L929 necroptosis 81 | zVAD death conf inactive
Cc1cccc(C)c1NC(=O)C1c2cccc[n+]2CC(=O)N1Cc1cccs1 (stereo unspecified)	none
O=c1[nH]c2ccccc2nc1-c1ccc(Cl)cc1	L929 necroptosis 76 (no result: Autophagy HCS, Mdm2 ligase inh) | zVAD death conf inactive
Brc1ccc2[nH]c3c(NCc4ccccn4)ncnc3c2c1	L929 necroptosis 75 (no result: Autophagy HCS) | zVAD death conf inactive
COc1ccc(O)c(/C=N/NC(=S)Nc2cccnc2)c1	none
Cc1ccc(NC(=O)c2ccccc2)cc1-n1cnnn1	L929 necroptosis 75 | zVAD death conf inactive
Cc1nc2cc(-c3ccccc3)nn2c(C)c1CCC(=O)NC(C)c1ccc2c(c1)OCCO2 (stereo unspecified)	none (no result: Mdm2 ligase inh, L929 necroptosis)
CCOC(=O)C1C(=O)NC(SCC(=O)Nc2nccs2)=C(C#N)C1c1ccccc1OCC (stereo unspecified)	L929 necroptosis 88 | zVAD death conf 67
COc1ccc(-c2c[n+]3c4n2CCCCC4=C(c2ccc(Br)cc2)C3)cc1	none
O/N=C(/CCc1ccccc1)c1ccc2c(c1)OCCO2	none
CC(C)c1ccc(-n2cnn(-c3ncccc3[N+](=O)[O-])c2=O)cc1	L929 necroptosis 78 | zVAD death conf inactive
Cc1c(-c2ccc(Cl)cc2)oc(=O)c2c(N)n(-c3ccccc3)nc12	none
Brc1ccc(/C=N/Nc2nncc(-c3ccccc3)n2)o1	none
N#CC(C#N)=C1C=CC=CN1/C(=C\c1ccco1)C(=O)c1ccc(-c2ccccc2)cc1	L929 necroptosis 99 | zVAD death conf inactive
COc1cccc(-c2nc(N)nc(SC)c2C#N)c1	none (no result: Autophagy HCS)
Cc1cc(C(=O)N/N=C/c2cccs2)n[nH]1	L929 necroptosis 82 | zVAD death conf inactive
COC(=O)c1sc(NC(=O)c2ccco2)nc1C	none
CCn1cc(Cl)c(C(=O)Nc2ccccc2C(N)=O)n1	none
CC(=O)N1CC(=O)N=C1SCC(=O)Nc1nc(C)c(-c2ccccc2)s1	none
COc1ccc(S(=O)(=O)NCCC(=O)NC2CCCCCCC2)cc1	L929 necroptosis 81 | zVAD death conf inactive
O=C(Nc1cccc(Cl)c1)N1CCCC1	none
COC(=O)c1ccc(-c2ccc(/C=N/N3C(=O)C4C5C=CC(CC5)C4C3=O)o2)cc1 (stereo unspecified)	L929 necroptosis 83 | zVAD death conf inactive
O=C1CC(Sc2nnnn2-c2ccccc2)C(=O)N1c1cccc(Cl)c1 (stereo unspecified)	none

Screening data deposited in PubChem by several laboratories.
